The text below walks through data of ChEMBL document CHEMBL1134751, “Design and synthesis of ether analogues as potent and selective M2 muscarinic receptor antagonists” (Bioorg Med Chem Lett, 2001).

The target of experiment [1] is T1, Muscarinic acetylcholine receptor M2 (Homo sapiens, UniProt P08172).
T1 sequence (P08172 whole entry): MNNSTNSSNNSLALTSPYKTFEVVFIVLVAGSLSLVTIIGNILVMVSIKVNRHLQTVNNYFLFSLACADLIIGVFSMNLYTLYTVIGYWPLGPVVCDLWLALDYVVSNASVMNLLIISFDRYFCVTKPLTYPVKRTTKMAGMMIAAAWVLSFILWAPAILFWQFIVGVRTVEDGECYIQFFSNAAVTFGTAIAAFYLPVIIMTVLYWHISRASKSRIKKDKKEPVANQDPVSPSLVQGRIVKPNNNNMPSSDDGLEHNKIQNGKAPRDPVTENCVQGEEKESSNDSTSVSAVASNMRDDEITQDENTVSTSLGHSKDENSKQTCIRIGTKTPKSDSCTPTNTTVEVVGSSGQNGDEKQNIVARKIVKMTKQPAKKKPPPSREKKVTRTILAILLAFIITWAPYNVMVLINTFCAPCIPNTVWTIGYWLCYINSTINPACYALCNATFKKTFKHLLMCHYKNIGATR
Nature of the experiment: Binding affinity towards Muscarinic acetylcholine receptor M2 stably expressed in CHO-K1 cells using [3H]-QNB as radioligand. The format is cell-based. A digest of the protocol: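 Competition binding on membranes of clonal cells expressing receptor at 1–9 pmol/mg protein. Incubated with 180 pM [3H]QNB in 10 mM potassium phosphate pH 7.4 plus 1% DMSO and 0.4% methylcellulose for 120 min at rt to equilibrium. Non-specific binding defined with 0.5 mM atropine, protein set for 700–1500 cpm specific binding, then filtration separation. QNB Kd from saturation with 5–2500 pM [3H]QNB.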

Experiment [2] has as its target T2, Muscarinic acetylcholine receptor M2 (Homo sapiens) (UniProt P08172).
T2 sequence (whole entry): T1 sequence (P08172 whole entry)
Nature of the experiment: Ratio of binding affinity against Muscarinic acetylcholine receptor M5 to that of Muscarinic acetylcholine receptor M2.

Experiment [3] addresses Muscarinic acetylcholine receptors; M1 & M2 (Homo sapiens) (UniProt P11229+P08172). Nature of the experiment: Ratio of binding affinity against Muscarinic acetylcholine receptor M1 to that of Muscarinic acetylcholine receptor M2. The format is protein assay.
The target in experiment [4] is T2, Muscarinic acetylcholine receptor M2 (Homo sapiens). Nature of the experiment: Ratio of binding affinity against Muscarinic acetylcholine receptor M4 to that of Muscarinic acetylcholine receptor M2.
Experiment [5] deals with Muscarinic acetylcholine receptors; M2 & M3 (Homo sapiens) (UniProt P20309+P08172). In words: Ratio of binding affinity against Muscarinic acetylcholine receptor M3 to that of Muscarinic acetylcholine receptor M2. Format: protein assay.

Muscarinic acetylcholine receptors; M1 & M2 (Homo sapiens), sequence (P11229 whole entry, looked up, one chain of several): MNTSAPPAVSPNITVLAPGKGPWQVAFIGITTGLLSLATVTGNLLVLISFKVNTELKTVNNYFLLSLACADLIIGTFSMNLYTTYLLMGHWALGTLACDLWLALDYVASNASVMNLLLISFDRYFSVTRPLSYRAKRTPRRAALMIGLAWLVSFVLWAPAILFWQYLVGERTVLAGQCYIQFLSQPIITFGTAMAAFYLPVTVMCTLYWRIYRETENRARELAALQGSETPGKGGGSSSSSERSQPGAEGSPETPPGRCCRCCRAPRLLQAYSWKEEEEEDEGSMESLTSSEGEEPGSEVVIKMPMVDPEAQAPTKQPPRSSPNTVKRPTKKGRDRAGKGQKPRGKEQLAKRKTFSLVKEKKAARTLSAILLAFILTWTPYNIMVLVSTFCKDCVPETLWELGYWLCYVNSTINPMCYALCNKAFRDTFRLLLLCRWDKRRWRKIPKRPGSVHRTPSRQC

As a reminder, the Ki is the equilibrium dissociation constant of an inhibitor or competing ligand from its target. A high value points to weaker binding. For the molecule `O=C(c1ccccc1)N1CCC(N2CCC(Oc3ccc(S(=O)(=O)c4ccc5c(c4)OCO5)cc3)CC2)CC1`, the affinity in experiment [1], expressed as Ki, was 1.6 nM. The Ratio in experiment [2] came out at 15; in experiment [3] it was 18; in experiment [4], 6; in experiment [5] it was 6.

As for `CCCCS(=O)(=O)N1CCC(N2CCC(Oc3ccc(S(=O)(=O)c4ccc5c(c4)OCO5)cc3)CC2)CC1`, affinity in experiment [1] was put at a Ki of 6.9 nM. Moreover, the Ratio in experiment [2] was determined as 35; in experiment [3], 35; in experiment [4], 4; in experiment [5], 50.

In experiment [1], `CC(C)S(=O)(=O)N1CCC(N2CCC(Oc3ccc(S(=O)(=O)c4ccc5c(c4)OCO5)cc3)CC2)CC1` registered a Ki of 14 nM. Moreover, the Ratio in experiment [2] stood at 16; in experiment [3], 10; in experiment [4] it was 2; in experiment [5], 2.

In experiment [1], `CCS(=O)(=O)N1CCC(N2CCC(Oc3ccc(S(=O)(=O)c4ccc5c(c4)OCO5)cc3)CC2)CC1` registered an inhibition constant (Ki) of 2 nM. Also, the Ratio in experiment [2] was determined as 46; in experiment [3], 49; in experiment [4], 12; in experiment [5] it was 122.

Molecule `CCOCC(=O)N1CCC(N2CCC(Oc3ccc(S(=O)(=O)c4ccc5c(c4)OCO5)cc3)CC2)CC1` displayed a Ki in experiment [1] of 17.9 nM. In addition, the Ratio is 13 in experiment [2], 6 in experiment [3], 2 in experiment [4] and 5 in experiment [5].

For the molecule `CCCS(=O)(=O)N1CCC(N2CCC(Oc3ccc(S(=O)(=O)c4ccc5c(c4)OCO5)cc3)CC2)CC1`, the Ki in experiment [1] amounted to 1.6 nM. In addition, the Ratio in experiment [2] turned out to be 39; in experiment [3] it was 58; in experiment [4], 25; in experiment [5], 46.

Regarding `O=S(=O)(c1ccc(OC2CCN(C3CCN(S(=O)(=O)c4cccc5ccccc45)CC3)CC2)cc1)c1ccc2c(c1)OCO2`, in experiment [1], the inhibitory constant (Ki) turned out to be 34.7 nM. Also, the Ratio in experiment [2] worked out at 4; in experiment [3] it was 2; in experiment [4], 1; in experiment [5], 8.

In turn, `O=C(c1cccc2cccnc12)N1CCC(N2CCC(Oc3ccc(S(=O)(=O)c4ccc5c(c4)OCO5)cc3)CC2)CC1` displayed an inhibitory constant (Ki) in experiment [1] of 12 nM. In addition, the Ratio in experiment [2] was 4; in experiment [3], 9; in experiment [4], 2; in experiment [5], 10.

Turning to `Cc1ccsc1C(=O)N1CCC(N2CCC(Oc3ccc(S(=O)(=O)c4ccc5c(c4)OCO5)cc3)CC2)CC1`, the Ki in experiment [1] came to 0.2 nM. The Ratio turned out to be 196 in experiment [2], 234 in experiment [3], 23 in experiment [4] and 109 in experiment [5].

As for `O=C(c1cccc2ccccc12)N1CCC(N2CCC(Oc3ccc(S(=O)(=O)c4ccc5c(c4)OCO5)cc3)CC2)CC1`, the affinity in experiment [1] corresponds to a Ki of 0.5 nM. Moreover, the Ratio in experiment [2] was 50; in experiment [3], 357; in experiment [4], 28; in experiment [5], 216.

For the molecule `CC(C)OC(=O)N1CCC(N2CCC(Oc3ccc(S(=O)(=O)c4ccc5c(c4)OCO5)cc3)CC2)CC1`, the inhibition constant Ki in experiment [1] came out at 3.2 nM. The Ratio in experiment [2] is 10; in experiment [3] it was 59; in experiment [4], 7; in experiment [5], 19.

Consider `O=C(COc1ccccc1)N1CCC(N2CCC(Oc3ccc(S(=O)(=O)c4ccc5c(c4)OCO5)cc3)CC2)CC1`, for which the affinity in experiment [1], expressed as Ki, was 59.5 nM. For the same molecule, the Ratio in experiment [2] came out at 13; in experiment [3] it was 8; in experiment [4], 3; in experiment [5], 5.

As for `O=C(Oc1ccccc1)N1CCC(N2CCC(Oc3ccc(S(=O)(=O)c4ccc5c(c4)OCO5)cc3)CC2)CC1`, in experiment [1], the Ki is 1.1 nM. Also, the Ratio in experiment [2] came out at 69; in experiment [3], 48; in experiment [4], 11; in experiment [5] it was 61.

Molecule `O=C(c1ccnc2ccccc12)N1CCC(N2CCC(Oc3ccc(S(=O)(=O)c4ccc5c(c4)OCO5)cc3)CC2)CC1` returned an inhibition constant (Ki) in experiment [1] of 1 nM. Also, the Ratio in experiment [2] was 1480; in experiment [3] it was 140; in experiment [4], 18; in experiment [5], 117.

`CCOC(=O)N1CCC(N2CCC(Oc3ccc(S(=O)(=O)c4ccc5c(c4)OCO5)cc3)CC2)CC1` yielded an inhibitory constant (Ki) in experiment [1] of 6 nM. Besides, the Ratio in experiment [3] turned out to be 4.

For `O=S(=O)(c1ccc(OC2CCN(C3CCN(S(=O)(=O)Cc4ccccc4)CC3)CC2)cc1)c1ccc2c(c1)OCO2`, the Ki in experiment [1] worked out at 15 nM. Besides, the Ratio came to 1 in experiment [2], 19 in experiment [3], 4 in experiment [4] and 12 in experiment [5].

For `CCCS(=O)(=O)N1CCC(N2CCC(Oc3ccc(S(=O)(=O)c4ccc(OC)cc4)cc3)CC2)CC1`, the inhibition constant (Ki) in experiment [1] came to 139 nM.

For the molecule `Cc1cccc(C(=O)N2CCC(N3CCC(Oc4ccc(S(=O)(=O)c5ccc6c(c5)OCO6)cc4)CC3)CC2)c1C`, affinity in experiment [1] was put at a Ki of 0.4 nM. In addition, the Ratio in experiment [2] worked out at 56; in experiment [3], 155; in experiment [4], 31; in experiment [5], 132.

`O=C(c1cccc2ncccc12)N1CCC(N2CCC(Oc3ccc(S(=O)(=O)c4ccc5c(c4)OCO5)cc3)CC2)CC1` registered a Ki in experiment [1] of 0.5 nM. Besides, the Ratio in experiment [2] turned out to be 64; in experiment [3], 233; in experiment [4], 21; in experiment [5] it was 124.
